In the library only some 4.3% were active in any assay of this set; here they are far more common.
FLuc act counter: FLuc activators, initial screening, artefact control for FLuc-dependent activation tests, biochemical, ATPlite luminescence. activation factor at 10 µM. ATPlite luciferase biochemical, 10 min; 0 = ATP-free wells, 1 = DMSO control. 200,000 tested, under 10 active;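 active = luciferase activation factor, scaled between plate controls, of at least 2 with compound at 10 µM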
Target sequence (P08659 whole entry, looked up): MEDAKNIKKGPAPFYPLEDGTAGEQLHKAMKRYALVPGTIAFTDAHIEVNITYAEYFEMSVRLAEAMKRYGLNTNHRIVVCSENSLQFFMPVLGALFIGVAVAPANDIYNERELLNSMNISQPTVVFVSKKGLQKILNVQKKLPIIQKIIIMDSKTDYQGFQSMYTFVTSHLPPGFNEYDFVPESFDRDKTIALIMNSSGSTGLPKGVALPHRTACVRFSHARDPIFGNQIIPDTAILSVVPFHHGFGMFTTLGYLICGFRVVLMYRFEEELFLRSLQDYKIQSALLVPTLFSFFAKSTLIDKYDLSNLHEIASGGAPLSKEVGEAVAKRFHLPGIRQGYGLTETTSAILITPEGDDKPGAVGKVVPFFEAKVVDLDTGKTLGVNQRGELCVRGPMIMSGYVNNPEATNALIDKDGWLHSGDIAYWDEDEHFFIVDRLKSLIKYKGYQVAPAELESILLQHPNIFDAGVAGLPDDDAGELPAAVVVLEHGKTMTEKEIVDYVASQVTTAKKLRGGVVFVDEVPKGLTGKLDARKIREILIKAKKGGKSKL
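Material: luciferase plus luciferin reagent, cell-free. Medium: PBS buffer for ATP. Also added: ATP substrate, dispensed from a 10.24 µM working solution in PBS. Doses: test compounds dosed from 2 mM stocks in 100% DMSO. Incubation: 10 min post-reagent at room temperature. Technique: light output (luminescence). Read-out basis: luminescence gain marking luciferase activators.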
STAT1 act: STAT1 signaling activators, primary screen, cell-based, HTS, luciferase reporter | NIH 3T3 STAT1-luciferase reporter, IFN-gamma, luminescence; 100% = IFN-gamma alone, no compound | activation (% of control), % at 5.5 µM | 200,000 tested, 2.6% active | AID 932, 2007;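 active = activation above the screen-wide mean activation plus 3 SD, cut at about 130% in these data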
NF-kB expr up: activators of NF-kB expression in neurons, primary screen, cell-based, HTS; human neuronal cells, NF-kB reporter expression; stronger effect = higher value; fold change at 12.5 µM; 190,000 tested, 1.6% active; AID 1239, 2008; in the data active = fold change above about 3.3
APP 5'UTR act: activators of APP 5'UTR luciferase reporter, primary screen, SH-SY5Y cells; activation, % at 2 µM; AID 1276, 2008; SH-SY5Y APP 5'UTR luciferase reporter, luminescence; zero percent = DMSO vehicle wells; 190,000 tested, 1% active;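 active = activation above a set limit, based on mean plus 3 SD of controls, cut at about 140% in these data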
sdo1 growth: growth rescue of sdo1-depleted yeast, primary screen, S. cerevisiae, bone marrow failure model; S. cerevisiae sdo1-depleted JHY4D growth rescue, OD600 30 h; stronger effect = higher value; pdr5 snq2 efflux-pump mutant strain; z-score at 10 µM; 140,000 tested, 0.21% active; AID 817, 2007;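 active = z-score above 3 at both the 24 hr and the 30 hr optical density reads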
FLuc inh counter: firefly luciferase enzyme inhibitors, primary screen, artefact control for luciferase-based inhibitor screens, biochemical, luminescence, ATPLite; Luciferin 4-monooxygenase (Photinus pyralis), P08659; 10 min; inhibition, % at 10 µM; 200,000 tested, 1.5% active;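 active = inhibition above about 50% when tested at 10 µM, limit read from the data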
Numbers stand for hits; - = inactive; . = no result given.

SMILES	FLuc act counter	STAT1 act	NF-kB expr up	APP 5'UTR act	sdo1 growth	FLuc inh counter
COc1ccc(C(C)(C)C)cc1NC(=O)COC(=O)c1ncc(Cl)c(Cl)c1Cl	-	-	-	-	-	-
COc1ccc(OC)c(NC(=O)c2cnc(Nc3ccccc3OC)c3ccccc23)c1	-	-	-	-	-	-
CN(C)C(=O)COC(=O)c1ccccc1Nc1ccc(SC(F)F)cc1	-	130.7	-	-	-	-
Cc1ccc(C2=CSC3=NS(=O)(=O)CCN23)cc1	-	-	-	-	.	-
Cc1c(/C=N\NC(=O)c2ccc(F)cc2)cnn1C	-	-	-	-	-	-
O=C(NNc1nc2c(F)cccc2s1)c1cc(=O)c2ccccc2o1	-	-	-	-	.	55
O=C(Nc1ccc2c(c1)OCCO2)c1cnc2n(c1=O)CCS2	-	142	-	-	-	-
Cc1c(C(=O)NCc2ccccn2)sc2nc(-c3ccc(F)cc3)cn12	-	-	-	-	-	-
Cc1cc(NC(=O)c2cccc(Oc3ccccc3)c2)n[nH]1	-	-	-	-	.	71
CCc1[nH]nc(C(=O)N2CCCC(CCC(=O)N3CCN(c4ccccn4)CC3)C2)c1C (configuration not stated)	-	-	-	-	.	-
CC1CCN(C(=O)CSc2nc3ccccc3s2)CC1	-	132	-	-	-	-
Oc1cccc2cc3cccc(O)c3c(O)c12	-	-	-	-	.	-
N/C(=N\OC(=O)COc1ccc(Cl)cc1Br)c1cccnc1	-	146	-	-	.	-
O=C(/C=C/c1ccccc1Cl)c1ccc[nH]1	-	-	4.3	-	-	-
O=C(c1ccco1)N1CCN(C(=O)N2c3ccccc3Sc3ccccc32)CC1	-	-	4.7	-	-	-
N/C(=N\OC(=O)CCC1CCCC1)c1cccnc1	-	-	-	-	-	74
Cc1ccc(C(=O)NCCc2csc(-c3cccnc3)n2)cc1	-	-	-	-	-	68.3
N#Cc1cc2c(nc1SCc1ccccc1)CCC2	-	-	-	-	-	-
CC(C)(C)c1ccc(OCc2ccc(C(=O)N/N=C/c3ccc([N+](=O)[O-])cc3)o2)cc1	-	131	-	-	-	-
O=C(CCNc1ccc(F)cc1)c1ccco1	-	-	-	-	-	-
CN(Cc1ccsc1)C(=O)CCc1nnc(CCCc2ccccc2)o1	-	133.3	-	-	.	-
Cc1[nH]n(-c2ccccc2)c(=O)c1C=NC1CCCCCC1	-	-	-	-	.	-
Cc1c(NS(=O)(=O)c2cccc(C(=O)OCC(=O)N(C)C3CCCCC3)c2)c(=O)n(-c2ccccc2)n1C	-	-	-	-	.	-
Cc1ccc(C(=O)Cn2nnc3ccccc32)cc1C	-	143	4.1	-	-	-
Clc1ccc(OCc2cc(-c3ccccc3)no2)c(Cl)c1	-	-	4.5	188	-	51
SMILES	FLuc act counter	STAT1 act	NF-kB expr up	APP 5'UTR act	sdo1 growth	FLuc inh counter
Cc1nc2ccc(NC(=O)c3ccc4ccccc4n3)cc2s1	-	135	-	-	.	-
CC(=O)Nc1ccc(C(=O)OCC(=O)NC2CCCCCCC2)cc1	-	-	-	-	.	-
O=C(NNc1cccc(Cl)n1)Nc1cccc(Cl)c1	-	-	-	-	-	-
CC(C)(C)OC(=O)C(Cl)(C(=O)OC(C)(C)C)c1ccc2nnnn2n1	-	-	-	-	.	-
O=C(Nc1ccc2nc(-c3ccccc3)[nH]c2c1)c1ccco1	-	-	-	-	-	-
O=C(N=c1nc2ccccn2s1)c1ccccc1	-	.	.	.	.	95.2
COc1ccc(NC2=C(c3ccc(OC)cc3)C(=O)c3ccccc32)cc1	-	-	-	-	-	-
Cc1ccc(-n2ncc3c2ncn2c(C)nnc32)cc1C	-	136	3.4	-	-	-
CCN1C(=O)N(C(C)=O)C2C1N(C(C)=O)C(=O)N2C(C)=O (configuration not stated)	-	-	-	-	.	-
Cc1occc1C(=O)N/N=C/C=C/c1ccccc1[N+](=O)[O-]	-	-	-	-	.	-
Cc1ccccc1Oc1nnc(-c2cccs2)c2ccccc12	-	-	-	-	-	-
COC(=O)/C(=C\Nc1ccccc1N)c1ncc(C(F)(F)F)cc1Cl	-	-	3.3	-	-	-
Cc1csc(NS(=O)(=O)c2cccc([N+](=O)[O-])c2)n1	-	-	-	-	.	-
COc1ccc2[nH]c(-c3cccc(F)c3)cc(=O)c2c1	-	-	5.5	-	-	-
O=C(NNC(=O)[C@@H]1CCCC[C@@H]1C(=O)O)Nc1ccccc1	-	-	-	-	-	-
COc1ccc(-n2c(C)cc(C3=NNC(=NC4CC4)SC3)c2C)cc1	-	-	-	-	.	-
COC(=O)C1C(=O)/C(=C/N(C)C)C(=O)CC1(C)C (configuration not stated)	-	-	6.2	-	.	-
CSCCC(NC(=O)c1cccc([N+](=O)[O-])c1)c1nc2ccccc2[nH]1 (configuration not stated)	-	-	-	-	-	-
COC(=O)CN(C#N)c1nc(NC(C)C)nc(NC(C)C)n1	-	-	-	-	.	-
N/C(=N\OC(=O)c1ccccc1[N+](=O)[O-])c1cccnc1	-	-	-	-	-	-
Cc1ccc(/C=N/c2sc3c(c2C(N)=O)CCCC3)o1	-	146.0	-	-	.	-
O=c1sc(Nc2ccccc2)nc2ccsc12	-	136.8	-	-	-	-
O=C1c2ccccc2CN1CCSC(=S)N1CCOCC1	-	130	-	-	-	-
COc1ccc(CNC(=O)C(OC(=O)c2nsc(Cl)c2Cl)C(C)C)cc1 (configuration not stated)	-	-	-	-	.	-
CCCNC(=O)OCc1cccnc1Sc1ccc(C)cc1	-	-	-	-	.	-
SMILES	FLuc act counter	STAT1 act	NF-kB expr up	APP 5'UTR act	sdo1 growth	FLuc inh counter
C/C(=N\NC(=O)c1ccccc1)c1ccc(NC(=O)c2cccs2)cc1	-	136	-	-	-	-
Nc1ccc2nc(SCc3cccc(F)c3)sc2c1	-	-	6.1	-	.	-
C/C(=N\NC(=O)c1ccccc1)c1ccccc1F	-	132	-	-	.	-
O=C(COC(=O)c1cc(=O)[nH]c2ccccc12)c1cccs1	-	-	-	-	.	-
Fc1ccc(-c2cc(C(F)(F)F)nc(-n3cc(Cl)cn3)n2)cc1	-	-	-	-	.	-
CCCCOc1ccc(N2C(=O)CC(NCCc3ccc(S(N)(=O)=O)cc3)C2=O)cc1 (configuration not stated)	-	-	-	-	-	-
CCC(=O)Nc1cccc(NC(=S)NC(=O)c2ccc(C)cc2)c1	-	145.4	-	-	.	-
CCOC(=O)c1cnn(-c2ccccc2)c1NC(=O)CSc1nnc(-c2cccs2)n1CC	-	-	-	-	-	-
